Laboratory results: ChEMBL document CHEMBL1255169, “Synthesis, structure-affinity relationships, and radiolabeling of selective high-affinity 5-HT4 receptor ligands as prospective imaging probes for positron emission tomography” (J Med Chem, 2010)
Activity calls are given as the source filed them. The rule behind the calls is not given here.

Legend:
[1] = molecular target: 5-hydroxytryptamine receptor 4 (Cavia porcellus, UniProt O70528); test: Displacement of [3H]GR113808 from 5HT4 receptor in guinea pig striatal membranes; assay type: cell membranes, Striatum, Membrane
5-hydroxytryptamine receptor 4 (Cavia porcellus, UniProt O70528), sequence (O70528 whole entry): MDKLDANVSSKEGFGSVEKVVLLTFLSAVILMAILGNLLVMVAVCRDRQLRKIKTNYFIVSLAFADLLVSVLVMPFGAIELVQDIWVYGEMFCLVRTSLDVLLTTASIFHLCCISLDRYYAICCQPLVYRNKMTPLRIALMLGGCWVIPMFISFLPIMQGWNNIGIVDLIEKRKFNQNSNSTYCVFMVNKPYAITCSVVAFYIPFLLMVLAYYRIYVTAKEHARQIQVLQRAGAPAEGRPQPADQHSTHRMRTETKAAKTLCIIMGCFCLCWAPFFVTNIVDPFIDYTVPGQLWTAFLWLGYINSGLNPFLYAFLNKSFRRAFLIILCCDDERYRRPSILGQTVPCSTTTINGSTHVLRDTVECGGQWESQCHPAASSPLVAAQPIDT

[2] = molecular target: T1, 5-hydroxytryptamine receptor 4 (Homo sapiens, UniProt Q13639); test: Displacement of [3H]GR113808 from human recombinant 5HT4 receptor expressed in HEK293 cells; assay type: cell-based
T1 sequence (Q13639 whole entry): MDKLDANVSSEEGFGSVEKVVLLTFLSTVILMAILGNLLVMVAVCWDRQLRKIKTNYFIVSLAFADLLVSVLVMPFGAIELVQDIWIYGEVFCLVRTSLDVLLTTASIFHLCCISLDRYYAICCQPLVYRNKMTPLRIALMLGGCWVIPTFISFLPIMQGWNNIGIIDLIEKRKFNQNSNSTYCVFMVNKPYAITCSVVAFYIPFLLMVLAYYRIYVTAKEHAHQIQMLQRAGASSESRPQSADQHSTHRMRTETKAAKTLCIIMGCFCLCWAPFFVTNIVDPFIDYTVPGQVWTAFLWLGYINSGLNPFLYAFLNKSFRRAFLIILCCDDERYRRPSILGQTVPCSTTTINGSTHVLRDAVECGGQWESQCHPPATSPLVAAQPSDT

[3] = molecular target: T1, 5-hydroxytryptamine receptor 4; test: Agonist activity at 5HT4 receptor expressed in HEK293/L9 cells by cAMP assay; assay type: functional, cell-based
[4] = molecular target: T1, 5-hydroxytryptamine receptor 4; test: Inverse agonist activity at 5HT4 receptor expressed in HEK293/L9 cells by cAMP assay; assay type: functional, cell-based
D(4) dopamine receptor = molecular target: T2, D(4) dopamine receptor (Rattus norvegicus, UniProt P30729); test: Binding affinity to rat dopamine D4 receptor
T2 sequence (P30729 whole entry): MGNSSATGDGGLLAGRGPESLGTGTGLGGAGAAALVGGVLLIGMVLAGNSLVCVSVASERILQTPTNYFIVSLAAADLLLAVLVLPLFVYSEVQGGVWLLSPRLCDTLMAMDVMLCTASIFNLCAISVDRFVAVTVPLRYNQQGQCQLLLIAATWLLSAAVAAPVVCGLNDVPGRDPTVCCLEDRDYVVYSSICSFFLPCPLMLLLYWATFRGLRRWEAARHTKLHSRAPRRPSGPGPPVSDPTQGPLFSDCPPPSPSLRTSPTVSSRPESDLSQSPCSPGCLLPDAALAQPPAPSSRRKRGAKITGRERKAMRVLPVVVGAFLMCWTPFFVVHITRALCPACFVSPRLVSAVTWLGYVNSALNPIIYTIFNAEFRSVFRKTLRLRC

[5] = molecular target: T3, Alpha-2C adrenergic receptor (Homo sapiens, UniProt P18825); test: Binding affinity to human adrenergic Alpha-2C receptor
T3 sequence (P18825 whole entry): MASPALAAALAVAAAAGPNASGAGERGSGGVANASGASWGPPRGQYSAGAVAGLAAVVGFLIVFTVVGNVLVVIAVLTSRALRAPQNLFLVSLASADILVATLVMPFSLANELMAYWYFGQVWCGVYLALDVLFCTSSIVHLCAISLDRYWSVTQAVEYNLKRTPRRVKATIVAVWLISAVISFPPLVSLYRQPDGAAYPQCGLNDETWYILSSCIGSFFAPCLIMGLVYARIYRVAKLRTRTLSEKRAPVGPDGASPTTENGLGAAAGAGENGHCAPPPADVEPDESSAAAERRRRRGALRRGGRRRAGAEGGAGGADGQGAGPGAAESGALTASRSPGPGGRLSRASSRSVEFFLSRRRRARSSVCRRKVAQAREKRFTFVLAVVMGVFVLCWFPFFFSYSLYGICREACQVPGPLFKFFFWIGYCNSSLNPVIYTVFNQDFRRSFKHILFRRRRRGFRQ

D(3) dopamine receptor = D(3) dopamine receptor (Rattus norvegicus, UniProt P19020); test: Binding affinity to rat dopamine D3 receptor
D(3) dopamine receptor, sequence (P19020 whole entry): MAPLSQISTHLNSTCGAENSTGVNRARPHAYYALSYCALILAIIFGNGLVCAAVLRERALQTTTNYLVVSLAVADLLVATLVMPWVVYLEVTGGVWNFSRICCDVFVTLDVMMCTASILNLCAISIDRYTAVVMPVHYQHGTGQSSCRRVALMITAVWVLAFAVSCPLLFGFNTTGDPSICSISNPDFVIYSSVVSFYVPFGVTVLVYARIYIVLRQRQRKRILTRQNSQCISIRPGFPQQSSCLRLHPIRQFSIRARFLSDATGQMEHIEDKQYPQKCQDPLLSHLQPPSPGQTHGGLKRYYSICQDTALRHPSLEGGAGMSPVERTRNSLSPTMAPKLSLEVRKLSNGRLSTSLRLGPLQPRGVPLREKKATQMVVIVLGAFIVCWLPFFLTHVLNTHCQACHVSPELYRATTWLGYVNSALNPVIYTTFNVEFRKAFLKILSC

[6] = molecular target: T4, Alpha-1B adrenergic receptor (Homo sapiens, UniProt P35368); test: Binding affinity to human adrenergic Alpha-1B receptor
T4 sequence (P35368 whole entry): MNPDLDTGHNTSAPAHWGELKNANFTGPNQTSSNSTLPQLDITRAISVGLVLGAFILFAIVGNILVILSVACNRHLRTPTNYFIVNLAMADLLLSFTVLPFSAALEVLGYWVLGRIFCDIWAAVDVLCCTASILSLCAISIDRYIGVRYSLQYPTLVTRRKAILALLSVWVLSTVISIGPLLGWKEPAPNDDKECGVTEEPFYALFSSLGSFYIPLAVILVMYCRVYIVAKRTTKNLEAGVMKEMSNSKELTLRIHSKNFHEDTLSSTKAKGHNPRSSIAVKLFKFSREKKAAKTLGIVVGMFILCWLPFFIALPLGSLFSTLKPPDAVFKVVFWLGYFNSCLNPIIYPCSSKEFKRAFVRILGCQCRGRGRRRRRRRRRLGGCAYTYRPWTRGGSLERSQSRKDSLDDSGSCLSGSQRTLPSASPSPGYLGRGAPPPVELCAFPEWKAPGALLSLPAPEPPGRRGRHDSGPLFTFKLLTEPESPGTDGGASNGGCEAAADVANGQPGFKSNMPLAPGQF

[7] = molecular target: Sigma non-opioid intracellular receptor 1 (Rattus norvegicus, UniProt Q9R0C9); test: Binding affinity to rat sigma 1 receptor
Sigma non-opioid intracellular receptor 1, sequence (Q9R0C9 whole entry): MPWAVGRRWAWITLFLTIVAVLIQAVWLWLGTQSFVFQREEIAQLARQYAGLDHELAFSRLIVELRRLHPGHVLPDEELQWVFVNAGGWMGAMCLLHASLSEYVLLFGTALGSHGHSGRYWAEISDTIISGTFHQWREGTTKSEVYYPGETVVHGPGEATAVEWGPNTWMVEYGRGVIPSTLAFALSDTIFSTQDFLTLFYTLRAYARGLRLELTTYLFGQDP

[8] = molecular target: T5, Alpha-2B adrenergic receptor (Homo sapiens, UniProt P18089); test: Binding affinity to human adrenergic alpha2B receptor
T5 sequence (P18089 whole entry): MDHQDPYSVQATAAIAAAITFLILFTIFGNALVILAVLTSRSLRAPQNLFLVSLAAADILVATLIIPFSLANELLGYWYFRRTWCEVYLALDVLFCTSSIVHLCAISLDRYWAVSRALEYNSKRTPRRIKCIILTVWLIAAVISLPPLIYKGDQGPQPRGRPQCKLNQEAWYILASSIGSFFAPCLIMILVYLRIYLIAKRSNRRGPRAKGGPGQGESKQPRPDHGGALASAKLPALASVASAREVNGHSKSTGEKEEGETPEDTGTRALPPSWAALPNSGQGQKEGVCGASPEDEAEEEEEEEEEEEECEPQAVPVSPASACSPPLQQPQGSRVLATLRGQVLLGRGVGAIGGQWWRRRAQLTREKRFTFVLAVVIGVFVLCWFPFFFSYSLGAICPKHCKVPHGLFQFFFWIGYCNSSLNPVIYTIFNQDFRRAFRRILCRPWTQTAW
In short: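 Radioligand binding run by the NIMH Psychoactive Drug Screening Program as part of a broad receptor and binding-site panel, which included α1A, α1B, α1D and α2A–C subtypes. Affinity is expressed as Ki.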

D(2) dopamine receptor = D(2) dopamine receptor (Rattus norvegicus, UniProt P61169); test: Binding affinity to rat dopamine D2 receptor
D(2) dopamine receptor, sequence (P61169 whole entry): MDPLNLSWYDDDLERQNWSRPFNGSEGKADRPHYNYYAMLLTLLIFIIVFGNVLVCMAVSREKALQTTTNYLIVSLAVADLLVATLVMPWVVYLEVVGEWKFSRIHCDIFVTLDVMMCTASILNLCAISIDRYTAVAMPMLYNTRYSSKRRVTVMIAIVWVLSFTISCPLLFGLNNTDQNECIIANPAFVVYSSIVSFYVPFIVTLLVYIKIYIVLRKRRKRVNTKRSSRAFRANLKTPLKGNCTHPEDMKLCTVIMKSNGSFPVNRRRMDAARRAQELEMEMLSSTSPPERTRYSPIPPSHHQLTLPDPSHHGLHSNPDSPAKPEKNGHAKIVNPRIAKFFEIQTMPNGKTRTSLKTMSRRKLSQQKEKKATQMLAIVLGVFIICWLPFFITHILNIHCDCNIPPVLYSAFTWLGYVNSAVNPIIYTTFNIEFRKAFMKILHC

[9] = molecular target: 5-hydroxytryptamine receptor 1D (Homo sapiens, UniProt P28221); test: Binding affinity to human 5-HT1D receptor
5-hydroxytryptamine receptor 1D, sequence (P28221 whole entry): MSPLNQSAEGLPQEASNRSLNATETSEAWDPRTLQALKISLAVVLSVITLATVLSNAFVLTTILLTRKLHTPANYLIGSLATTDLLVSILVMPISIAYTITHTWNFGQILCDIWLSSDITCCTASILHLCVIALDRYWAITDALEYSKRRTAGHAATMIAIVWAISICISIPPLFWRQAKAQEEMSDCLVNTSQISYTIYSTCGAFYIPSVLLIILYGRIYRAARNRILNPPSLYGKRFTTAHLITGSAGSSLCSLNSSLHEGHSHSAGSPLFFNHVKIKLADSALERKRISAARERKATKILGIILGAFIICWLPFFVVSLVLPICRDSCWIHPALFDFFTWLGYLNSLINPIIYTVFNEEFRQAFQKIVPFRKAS

Histamine H3 receptor = Histamine H3 receptor (Cavia porcellus, UniProt Q9JI35); test: Binding affinity to guinea pig histamine H3 receptor
Histamine H3 receptor, sequence (Q9JI35 whole entry): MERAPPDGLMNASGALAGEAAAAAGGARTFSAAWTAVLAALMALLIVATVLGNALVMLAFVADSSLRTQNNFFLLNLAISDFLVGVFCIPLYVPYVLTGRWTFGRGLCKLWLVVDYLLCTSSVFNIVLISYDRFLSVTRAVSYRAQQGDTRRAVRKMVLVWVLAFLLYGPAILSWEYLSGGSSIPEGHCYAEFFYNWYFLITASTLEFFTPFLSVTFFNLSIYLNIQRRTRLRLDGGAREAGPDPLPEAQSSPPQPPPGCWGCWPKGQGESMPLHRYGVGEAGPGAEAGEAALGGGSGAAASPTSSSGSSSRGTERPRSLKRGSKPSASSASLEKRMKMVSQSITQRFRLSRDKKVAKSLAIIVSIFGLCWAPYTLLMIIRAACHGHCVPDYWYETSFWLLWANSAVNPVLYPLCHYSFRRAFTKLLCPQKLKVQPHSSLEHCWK

[10] = molecular target: T6, 5-hydroxytryptamine receptor 2C (Homo sapiens, UniProt P28335); test: Binding affinity to human 5-HT2C receptor
T6 sequence (P28335 whole entry): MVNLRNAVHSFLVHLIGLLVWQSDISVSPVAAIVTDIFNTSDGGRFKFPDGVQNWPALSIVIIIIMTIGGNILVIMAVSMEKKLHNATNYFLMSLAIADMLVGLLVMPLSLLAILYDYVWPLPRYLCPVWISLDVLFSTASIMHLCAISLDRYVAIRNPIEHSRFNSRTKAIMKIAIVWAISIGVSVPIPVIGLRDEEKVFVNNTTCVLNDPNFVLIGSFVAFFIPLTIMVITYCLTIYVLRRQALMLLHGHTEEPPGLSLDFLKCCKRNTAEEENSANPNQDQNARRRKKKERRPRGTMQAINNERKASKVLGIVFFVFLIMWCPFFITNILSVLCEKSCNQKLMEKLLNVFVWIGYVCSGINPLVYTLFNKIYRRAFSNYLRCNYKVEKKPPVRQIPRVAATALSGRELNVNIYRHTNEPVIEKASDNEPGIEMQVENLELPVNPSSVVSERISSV

[11] = Binding affinity to rat sigma 2 receptor
[12] = molecular target: T7, Alpha-1A adrenergic receptor (Homo sapiens, UniProt P35348); test: Binding affinity to human adrenergic alpha1A receptor
T7 sequence (P35348 whole entry): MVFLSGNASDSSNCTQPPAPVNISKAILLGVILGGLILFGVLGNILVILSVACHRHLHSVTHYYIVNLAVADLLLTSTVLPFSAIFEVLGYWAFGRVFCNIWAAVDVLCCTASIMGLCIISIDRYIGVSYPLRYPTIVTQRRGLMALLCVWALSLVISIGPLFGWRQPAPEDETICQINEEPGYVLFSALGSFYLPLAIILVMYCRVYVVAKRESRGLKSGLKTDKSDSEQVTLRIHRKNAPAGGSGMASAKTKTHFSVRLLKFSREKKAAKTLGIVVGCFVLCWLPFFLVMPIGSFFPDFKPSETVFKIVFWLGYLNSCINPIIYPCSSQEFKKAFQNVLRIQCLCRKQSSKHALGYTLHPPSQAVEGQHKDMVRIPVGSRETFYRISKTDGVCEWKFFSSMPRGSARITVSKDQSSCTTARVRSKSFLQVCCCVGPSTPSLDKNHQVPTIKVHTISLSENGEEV

[13] = molecular target: 5-hydroxytryptamine receptor 2B (Homo sapiens, UniProt P41595); test: Binding affinity to human 5-HT2B receptor
5-hydroxytryptamine receptor 2B, sequence (P41595 whole entry): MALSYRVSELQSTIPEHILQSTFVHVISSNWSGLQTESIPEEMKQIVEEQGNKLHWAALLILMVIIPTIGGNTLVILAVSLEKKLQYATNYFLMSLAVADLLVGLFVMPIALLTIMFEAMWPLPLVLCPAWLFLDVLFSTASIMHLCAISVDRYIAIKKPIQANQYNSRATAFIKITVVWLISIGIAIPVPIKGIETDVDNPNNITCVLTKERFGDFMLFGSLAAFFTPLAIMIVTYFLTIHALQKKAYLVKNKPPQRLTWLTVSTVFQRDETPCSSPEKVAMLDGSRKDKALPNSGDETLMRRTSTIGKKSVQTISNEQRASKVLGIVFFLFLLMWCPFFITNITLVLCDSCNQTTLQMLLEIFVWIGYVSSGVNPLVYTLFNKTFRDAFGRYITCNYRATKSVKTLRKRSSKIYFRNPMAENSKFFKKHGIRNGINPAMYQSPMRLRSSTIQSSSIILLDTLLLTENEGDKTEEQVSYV

[14] = molecular target: T1, 5-hydroxytryptamine receptor 4; test: Antagonist activity at 5HT4 receptor expressed in HEK293/L9 cells by cAMP assay; assay type: functional, cell-based

Row | Compound | Ki [1] [nM] | Ki [2] [nM] | EC50 [3] [nM] | Efficacy [4] | also measured
1 | CCCCN1CCC(COC(=O)c2cc(I)c(N)c3c2OCCO3)CC1 | 0.2 |  |  |  | 
2 | CCCCN1CCC(COC(=O)c2cc(C#N)c(NC)c3c2OCCO3)CC1 |  | 37 | 15.8 | Active | 
3 | CCCCN1CCC(COC(=O)c2cc(F)c(N)c3c2OCCO3)CC1 | 0.334 | 2.1 | 5.89 | Active | Ki (D(4) dopamine receptor): 316 nM; Ki [5]: 593 nM; Ki (D(3) dopamine receptor): 1010 nM; Ki [6]: 9080 nM; Ki [7]: 55 nM; Ki [8]: 773 nM; Ki (D(2) dopamine receptor): 615 nM; Ki [9]: 2860 nM; Ki (Histamine H3 receptor): 5040 nM; Ki [10]: 8360 nM; Ki [11]: 12.9 nM; Ki [12]: 87.6 nM; Ki [13]: 168 nM
4 | CCCCCN1CCC(COC(=O)c2ccc(N)c(OC)c2)CC1 |  | 12 |  |  | 
5 | CCCCN1CCC(COC(=O)c2ccc(N)c(OCF)c2)CC1 | 0.334 | 17 |  |  | 
6 | CCCCN1CCC(COC(=O)c2ccc(N)c3c2OCCO3)CC1 |  | 1.4 |  |  | Efficacy [14]: Active
7 | CCCCN1CCC(COC(=O)c2ccc(N)c(OCCF)c2)CC1 | 0.215 | 11 |  |  | 
8 | CCCCN1CCC(COC(=O)c2cc([N+](=O)[O-])c(N)c3c2OCCO3)CC1 |  | 7.8 |  |  | 
9 | CCCCN1CCC(COC(=O)c2cc(C#N)c(N)c3c2OCCO3)CC1 | 0.45 | 33 |  |  | 
10 | CCCCN1CCC(COC(=O)c2ccc(NC)c3c2OCCO3)CC1 |  | 9.1 | 8.91 | Active | 
11 | CCCCN1CCC(COC(=O)c2cc(C)c(N)c3c2OCCO3)CC1 |  | 6.3 |  |  | Efficacy [14]: Active
12 | CCCCN1CCC(COC(=O)c2cc(Br)c(NC)c3c2OCCO3)CC1 |  | 4.5 | 10 | Active | 
13 | CCCN1CCC(COC(=O)c2ccc(N)c(OC)c2)CC1 | 0.901 | 17 |  |  | 
14 | CCCCN1CCC(CNC(=O)c2ccc(N)c(OC)c2)CC1 |  | 8660 |  |  | 
15 | CCCCN1CCC(COC(=O)c2cc(I)c(NC)c3c2OCCO3)CC1 |  | 7.4 | 20 | Active | 
